The text below walks through data of ChEMBL document CHEMBL1122343, “2-Benzazepines. 4. [1,2,3]Triazolo[4,5-d][2]benzazepines and dibenzo[c,f][1,2,3]triazolo[3,4-a]azepines: synthesis and evaluation as central nervous system agents” (J Med Chem, 1983).

SMILES strings stand for the structures.

By ED50 is commonly meant the dose at which the effect has come halfway, by size or by number of responders. Read a low ED50 as greater potency. The term IC50 denotes the midpoint of a concentration-inhibition curve. By LD50 is commonly meant the dose at which mortality reaches 50%. A high value points to a less toxic substance.

The subject of data set [1] is Mus musculus. In words: Antianxiety activity, by anti-pentylenetetrazole test carried out on 50-54 day old mice (po). The format is functional. Summed up: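 Oral dosing to male CF-1 mice aged 50–54 days, using a modification of the Everett and Richards method. Metrazole was given iv at 70 mg/kg as the convulsant challenge.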
For data set [2], the target named is GABA-A receptor; anion channel. In words: In vitro inhibition of [3H]diazepam binding to rat GABA-A benzodiazepine receptor. The format is protein-complex assay.
A short description of data set [3]: Lethal dose tested in mice by oral administration. The format is toxicity, organism-based. Particulars: mouse, in vivo.
In data set [4] the test system is Mus musculus. In words: Antianxiety activity, by rotarod test carried out on 50-54 day old mice (po). Format: functional.
The subject of data set [5] is Mus musculus. In words: Antianxiety activity, by inclined screen procedure carried out on 50-54 day old mice(po). Format: functional.

With `Clc1ccccc1C1=NCc2n[nH]nc2-c2ccccc21`, the ED50 in the data set on Mus musculus [1] is over 100 mg/kg. This compound also showed an IC50 in data set [2] of 5.2 nM. For the same compound, in data set [3], the LD50 is 900 mg/kg.
`Clc1ccc2c(c1)C(c1ccccc1)=NCc1n[nH]nc1-2`: the 50% effective dose (ED50) with Mus musculus [4] is 26 mg/kg; with Mus musculus [1], 4.2 mg/kg; in the data set on Mus musculus [5], over 400 mg/kg. The compound also gave an IC50 in data set [2] of 11 nM. Further, the LD50 in data set [3] was over 1000 mg/kg.
With `c1ccc(C2=NCc3n[nH]nc3-c3ccccc32)cc1`, in the data set on Mus musculus [1], the ED50 was over 100 mg/kg. The same compound gave an IC50 in data set [2] of 420 nM. In data set [3], this compound registered an LD50 of 775 mg/kg.
As to `Clc1ccc2c(c1)C(c1ccccc1Cl)=NCc1n[nH]nc1-2`, the ED50 is 57 mg/kg with Mus musculus [4], 2.6 mg/kg in the data set on Mus musculus [1] and over 400 mg/kg in the data set with Mus musculus [5]. The IC50 in data set [2] is 0.76 nM. The LD50 in data set [3] is over 1000 mg/kg.
The corresponding values for `Fc1ccccc1C1=NCc2n[nH]nc2-c2ccc(Cl)cc21` are 48 mg/kg, 2.1 mg/kg, 302 mg/kg, 0.76 nM and over 1000 mg/kg.
On to `CN1C(=O)CN=C(c2ccccc2)c2cc(Cl)ccc21` [DIAZEPAM], for which the results for the ED50 in the data set with Mus musculus [4], with Mus musculus [1] and with Mus musculus [5] were 2.6 mg/kg, 1.4 mg/kg and 25 mg/kg, respectively.
